The IC50 is the point on the concentration scale where inhibition reaches its midpoint.

The subject of assay [1] is MCF-7 (human breast adenocarcinoma). In words: MTT anti-proliferative assay on MCF-7. In kind it is cell-based. The conditions noted are these: MCF7, 48 h, read-out: IC50 (μM) ± SD MCF-7, MTT, 48 h, MCF-7. The method in brief:
(§1)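 Cells grown at 37 °C in humidified 5% CO2 and seeded at 5 × 10^4 per well. Exposed 48 h at 37 °C to a concentration series of test compound, or doxorubicin as positive control, in serum-free medium with DMSO. MTT solution (2.5 mg ml−1) added for 4 h, formazan dissolved in DMSO, absorbance read at 590 nm. Viability taken as percent of untreated control; technical triplicate, three biological replicates, mean ± SD; IC50 by probit analysis.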

Assay [2] deals with HCT-116 (human colorectal carcinoma). In words: MTT anti-proliferative assay on HCT-116. In kind it is cell-based. The conditions noted are these: HCT-116, 48 h, read-out: IC50 (μM) ± SD HCT-116. The method in brief: as §1
Background: Tetrazolium assays rely on reduction of a dye to a coloured formazan, in cell work by metabolically active cells.

For assay [3], the system named is human liver carcinoma (HepG-2). In words: MTT anti-proliferative assay on HepG-2. In kind it is cell-based. The conditions noted are these: HepG2, 48 h, read-out: IC50 (μM) ± SD HepG-2, MTT, 48 h, HepG-2. Put shortly: as §1
Assay [4] concerns the target EGFR (Homo sapiens, UniProt P00533). In words: In vitro EGFR kinase activity assay. Format: biochemical.
Assay [5] has as its target PI3Kβ (p110β/p85α) (Homo sapiens, UniProt P42338). In words: In vitro PI3K activity assay. Format: biochemical.
In assay [6] the target is mTOR (Homo sapiens, UniProt P42345). The experiment in a line: In vitro m-TOR activity assay. In kind it is biochemical.
Assay [7] has as its system MCF-7 cells. The experiment in a line: Cell cycle analysis. In kind it is cell-based, human. Put shortly: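 MCF-7 cells seeded at 8 × 10^4, held overnight at 37 °C with 5% CO2, then treated 48 h with test compound. Pelleted at 300 g for 5 min and fixed in 70% ethanol on ice for 15 min. Flow cytometry run within 1 h of staining.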
Assay [8] relates to MCF-7 cells. In words: Apoptosis assay. In kind it is cell-based, human.

Sequence of PI3Kβ (p110β/p85α) (P42338 whole entry): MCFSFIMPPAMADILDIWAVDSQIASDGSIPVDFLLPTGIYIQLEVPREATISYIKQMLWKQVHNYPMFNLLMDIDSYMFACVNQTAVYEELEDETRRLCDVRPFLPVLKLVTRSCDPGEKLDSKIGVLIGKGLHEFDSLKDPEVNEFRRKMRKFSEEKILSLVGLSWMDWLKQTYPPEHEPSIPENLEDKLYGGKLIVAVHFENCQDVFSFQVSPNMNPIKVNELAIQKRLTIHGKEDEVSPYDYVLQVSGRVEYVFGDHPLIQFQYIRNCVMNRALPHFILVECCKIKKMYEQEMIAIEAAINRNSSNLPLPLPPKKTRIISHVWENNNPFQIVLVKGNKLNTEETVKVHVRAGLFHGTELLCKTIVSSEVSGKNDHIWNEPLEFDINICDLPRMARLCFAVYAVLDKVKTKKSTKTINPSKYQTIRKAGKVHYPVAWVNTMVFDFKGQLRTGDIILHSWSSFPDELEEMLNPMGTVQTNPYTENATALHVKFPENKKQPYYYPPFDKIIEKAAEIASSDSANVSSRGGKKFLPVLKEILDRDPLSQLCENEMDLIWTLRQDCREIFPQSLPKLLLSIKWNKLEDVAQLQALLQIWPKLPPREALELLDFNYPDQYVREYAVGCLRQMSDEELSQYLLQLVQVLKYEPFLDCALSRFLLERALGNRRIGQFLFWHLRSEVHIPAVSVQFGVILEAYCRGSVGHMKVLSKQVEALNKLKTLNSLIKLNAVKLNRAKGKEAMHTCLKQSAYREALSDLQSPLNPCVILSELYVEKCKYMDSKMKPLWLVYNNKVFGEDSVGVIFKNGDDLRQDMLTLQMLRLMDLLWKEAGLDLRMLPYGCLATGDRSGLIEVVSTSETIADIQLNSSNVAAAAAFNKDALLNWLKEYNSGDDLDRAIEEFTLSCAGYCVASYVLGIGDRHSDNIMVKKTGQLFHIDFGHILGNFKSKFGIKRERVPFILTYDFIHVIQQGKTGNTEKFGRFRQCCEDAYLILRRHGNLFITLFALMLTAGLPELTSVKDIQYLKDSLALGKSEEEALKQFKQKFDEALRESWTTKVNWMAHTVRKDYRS
Sequence of PI3Kβ (p110β/p85α) (P27986 whole entry partner): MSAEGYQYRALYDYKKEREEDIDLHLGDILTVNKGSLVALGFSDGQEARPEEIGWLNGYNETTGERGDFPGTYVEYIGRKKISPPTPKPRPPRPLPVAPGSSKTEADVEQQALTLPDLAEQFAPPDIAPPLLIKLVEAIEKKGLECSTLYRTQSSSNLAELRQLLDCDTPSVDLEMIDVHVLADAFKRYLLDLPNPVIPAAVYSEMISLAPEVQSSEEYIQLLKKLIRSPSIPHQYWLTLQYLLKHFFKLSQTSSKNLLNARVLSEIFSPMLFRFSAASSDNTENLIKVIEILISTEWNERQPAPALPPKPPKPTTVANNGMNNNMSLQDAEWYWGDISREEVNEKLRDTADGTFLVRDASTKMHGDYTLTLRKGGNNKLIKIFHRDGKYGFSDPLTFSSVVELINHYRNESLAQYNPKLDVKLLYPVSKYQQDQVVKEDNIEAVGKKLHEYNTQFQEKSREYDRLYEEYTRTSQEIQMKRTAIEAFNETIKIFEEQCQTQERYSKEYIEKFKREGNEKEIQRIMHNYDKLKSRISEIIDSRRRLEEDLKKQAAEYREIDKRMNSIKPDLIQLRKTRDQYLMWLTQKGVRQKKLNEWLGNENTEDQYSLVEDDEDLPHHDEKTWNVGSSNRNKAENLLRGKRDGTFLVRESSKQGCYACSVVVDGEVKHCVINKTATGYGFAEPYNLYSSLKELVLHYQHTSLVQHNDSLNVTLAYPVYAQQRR
Sequence of EGFR (P00533 25-1210): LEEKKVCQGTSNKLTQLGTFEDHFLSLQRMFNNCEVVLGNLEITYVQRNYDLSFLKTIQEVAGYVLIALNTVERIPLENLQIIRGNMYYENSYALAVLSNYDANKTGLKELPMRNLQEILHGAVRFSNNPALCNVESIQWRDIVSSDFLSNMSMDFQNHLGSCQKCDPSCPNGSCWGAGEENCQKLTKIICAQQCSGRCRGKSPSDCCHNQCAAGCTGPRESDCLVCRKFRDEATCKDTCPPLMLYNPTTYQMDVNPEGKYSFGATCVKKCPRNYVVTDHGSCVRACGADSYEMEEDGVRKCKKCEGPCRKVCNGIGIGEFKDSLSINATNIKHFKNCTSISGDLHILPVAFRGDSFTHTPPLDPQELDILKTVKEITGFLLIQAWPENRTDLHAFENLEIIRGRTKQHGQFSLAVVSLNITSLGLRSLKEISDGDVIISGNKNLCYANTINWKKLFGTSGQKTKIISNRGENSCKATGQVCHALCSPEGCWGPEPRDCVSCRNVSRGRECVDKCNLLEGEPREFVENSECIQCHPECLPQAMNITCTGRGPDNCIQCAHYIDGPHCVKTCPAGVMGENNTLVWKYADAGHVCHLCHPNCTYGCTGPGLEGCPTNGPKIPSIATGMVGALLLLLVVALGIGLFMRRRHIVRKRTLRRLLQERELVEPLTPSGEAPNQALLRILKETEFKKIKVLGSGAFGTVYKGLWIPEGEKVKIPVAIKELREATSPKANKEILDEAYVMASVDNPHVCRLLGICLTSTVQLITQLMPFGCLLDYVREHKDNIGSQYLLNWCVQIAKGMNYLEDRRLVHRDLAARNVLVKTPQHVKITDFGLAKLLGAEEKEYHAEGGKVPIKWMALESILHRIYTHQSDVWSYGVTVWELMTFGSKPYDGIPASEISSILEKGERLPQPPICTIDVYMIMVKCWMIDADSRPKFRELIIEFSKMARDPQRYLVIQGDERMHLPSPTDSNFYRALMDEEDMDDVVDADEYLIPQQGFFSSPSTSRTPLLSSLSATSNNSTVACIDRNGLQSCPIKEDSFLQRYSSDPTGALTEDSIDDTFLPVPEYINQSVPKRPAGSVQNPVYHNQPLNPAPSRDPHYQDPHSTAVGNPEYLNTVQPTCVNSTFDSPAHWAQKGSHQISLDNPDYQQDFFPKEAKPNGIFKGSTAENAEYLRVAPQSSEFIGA

Turning to `CC(=NN=C1SCC(=O)N1C)c1c(O)c2ccccc2oc1=O` [Compound 7b, 3-Methyl-2-{[1-(4-hydroxy-2-oxo-2H-chromen-3-yl)-ethylidene]-hydrazono}-thiazolidin-4-one], the values for the 50% inhibitory concentration (IC50) in assay [1], in assay [2] and in assay [3] were 32.8 ± 3.5 µM, 41.2 ± 3.9 µM and 65.7 ± 5.1 µM, respectively.

With `CC(=NN=c1[nH]c(C)cs1)c1c(O)c2ccccc2oc1=O` [Compound 3a, 3-{1-[(4-Methyl-3H-thiazol-2-ylidene)-hydrazono]-ethyl}-4-hydroxy-2H-chromen-2-one], the IC50 in assay [1] is 34.5 ± 3.6 µM; in assay [2] it was 32.6 ± 3.1 µM; in assay [3], 42.5 ± 4.1 µM.

For the compound `COc1cccc2c1C(=O)c1c(O)c3c(c(O)c1C2=O)C[C@@](O)(C(=O)CO)C[C@@H]3O[C@H]1C[C@H](N)[C@H](O)[C@H](C)O1` [Doxorubicin, reference compound], the IC50 in assay [1] amounted to 16.7 ± 1.5 µM; in assay [2], 21.8 ± 2.9 µM; in assay [3], 63.2 ± 5.8 µM.

Regarding `CC(=NN=c1scc(C)n1C)c1c(O)c2ccccc2oc1=O` [Compound 3b, 3-{1-[(3,4-Dimethyl-3H-thiazol-2-ylidene)-hydrazono]-ethyl}-4-hydroxy-2H-chromen-2-one], the IC50 in assay [1] amounted to 34.9 ± 3.1 µM; in assay [2], 27.2 ± 2.9 µM; in assay [3], 46.1 ± 3.7 µM.

Consider `CCOC(=O)c1sc(=NN=C(C)c2c(O)c3ccccc3oc2=O)n(C)c1C` [Compound 6b, 3,4-Dimethyl-2-{[1-(4-hydroxy-2-oxo-2H-chromen-3-yl)-ethylidene]-hydrazono}-2,3-dihydro-thiazole-5-carboxylic acid ethyl ester], for which the IC50 came to 11.2 ± 1.1 µM in assay [1]; 0.563 ± 0.03 µM in assay [4]; 0.361 ± 0.02 µM in assay [5]; 5.9 ± 0.7 µM in assay [2]; 41.4 ± 2.9 µM in assay [3]; 1.45 ± 0.08 µM in assay [6].

As to `CCn1c(C)c(N=Nc2ccccc2)sc1=NN=C(C)c1c(O)c2ccccc2oc1=O` [Compound 9c, 3-{1-[(3-Ethyl-4-methyl-5-phenylazo-3H-thiazol-2-ylidene)-hydrazono]-ethyl}-4-hydroxy-2H-chromen-2-one], the IC50 was determined as 32.8 ± 2.8 µM in assay [1], 47.2 ± 4.5 µM in assay [2] and 60.9 ± 4.8 µM in assay [3].

Turning to `CC(=NN=C1SC(C)C(=O)N1C)c1c(O)c2ccccc2oc1=O` (centres unmarked) [Compound 8b, 3,5-Dimethyl-2-{[1-(4-hydroxy-2-oxo-2H-chromen-3-yl)-ethylidene]-hydrazono}-thiazolidin-4-one], the IC50 in assay [1] worked out at 26.1 ± 3.5 µM; in assay [2], 44.8 ± 4.5 µM; in assay [3] it was 67.2 ± 4.9 µM.

Take `CCn1c(C)csc1=NN=C(C)c1c(O)c2ccccc2oc1=O` [Compound 3c, 3-{1-[(3-Ethyl-4-methyl-3H-thiazol-2-ylidene)-hydrazono]-ethyl}-4-hydroxy-2H-chromen-2-one]: the IC50 in assay [1] is 36.5 ± 4.2 µM; in assay [2], 36.3 ± 3.5 µM; in assay [3] it was 68.2 ± 5.6 µM.

On to `CC(=NN=c1scc(-c2ccccc2)n1C)c1c(O)c2ccccc2oc1=O` [Compound 5b, 3-{1-[(3-Methyl-4-phenyl-3H-thiazol-2-ylidene)-hydrazono]-ethyl}-4-hydroxy-2H-chromen-2-one], for which the values for the IC50 in assay [1], in assay [2] and in assay [3] were 34.6 ± 2.9 µM, 42.4 ± 4.1 µM and 66.4 ± 5.6 µM, respectively.

As for `CCn1c(C)c(N=Nc2ccc(C)cc2)sc1=NN=C(C)c1c(O)c2ccccc2oc1=O` [Compound 9f, 3-{1-[(3-Ethyl-4-methyl-5-(4-tolyl)azo-3H-thiazol-2-ylidene)-hydrazono]-ethyl}-4-hydroxy-2H-chromen-2-one], the IC50 came out at 17.8 ± 1.1 µM in assay [1], 40.1 ± 4.7 µM in assay [2] and 82.1 ± 6.1 µM in assay [3].

In the case of `CC(=NN=c1sc(N=Nc2ccccc2)c(C)n1C)c1c(O)c2ccccc2oc1=O` [Compound 9b, 3-{1-[(3,4-Dimethyl-5-phenylazo-3H-thiazol-2-ylidene)-hydrazono]-ethyl}-4-hydroxy-2H-chromen-2-one], the IC50 in assay [1] was found to be 32.3 ± 3.5 µM; in assay [2] it was 37.9 ± 2.5 µM; in assay [3], 64.1 ± 5.5 µM.

Regarding `CCn1c(C)c(C(C)=O)sc1=NN=C(C)c1c(O)c2ccccc2oc1=O` [Compound 4c, 3-{1-[(5-Acetyl-3-ethyl-4-methyl-3H-thiazol-2-ylidene)-hydrazono]-ethyl}-4-hydroxy-2H-chromen-2-one], the results for the IC50 in assay [1], in assay [2] and in assay [3] were 33.7 ± 3.2 µM, 38.9 ± 3.2 µM and 62.5 ± 3.9 µM, respectively.

For the compound `CCOC(=O)c1sc(=NN=C(C)c2c(O)c3ccccc3oc2=O)[nH]c1C` [Compound 6a, 4-Methyl-2-{[1-(4-hydroxy-2-oxo-2H-chromen-3-yl)-ethylidene]-hydrazono}-2,3-dihydro-thiazole-5-carboxylic acid ethyl ester], the IC50 in assay [1] was found to be 6.4 ± 0.5 µM; in assay [4], 0.184 ± 0.01 µM; in assay [5] it was 0.131 ± 0.007 µM; in assay [2], 20.4 ± 1.9 µM; in assay [3], 57.2 ± 4.3 µM; in assay [6] it was 0.719 ± 0.04 µM. Besides, the “effect on cell cycle progression” value in assay [7] is on record as “cell growth arrest at S phase”. Moreover, in assay [8], the effect on apoptosis entry was “increase in the early and late cellular apoptosis”.

In the case of `CCOC(=O)c1sc(=NN=C(C)c2c(O)c3ccccc3oc2=O)n(CC)c1C` [Compound 6c, 3-Ethyl-4-methyl-2-{[1-(4-hydroxy-2-oxo-2H-chromen-3-yl)-ethylidene]-hydrazono}-2,3-dihydro-thiazole-5-carboxylic acid ethyl ester], the IC50 in assay [1] was found to be 20.7 ± 2.1 µM; in assay [2], 24.7 ± 1.6 µM; in assay [3], 45.1 ± 4.1 µM.

Consider `CC(=O)c1sc(=NN=C(C)c2c(O)c3ccccc3oc2=O)n(C)c1C` [Compound 4b, 3-{1-[(5-Acetyl-3,4-dimethyl-3H-thiazol-2-ylidene)-hydrazono]-ethyl}-4-hydroxy-2H-chromen-2-one], for which the IC50 in assay [1] came to 32.7 ± 3.5 µM; in assay [2], 24.3 ± 2.7 µM; in assay [3], 57.1 ± 4.3 µM.

Take `CC(=NN=C1NC(=O)C(C)S1)c1c(O)c2ccccc2oc1=O` (centres unmarked) [Compound 8a, 5-Methyl-2-{[1-(4-hydroxy-2-oxo-2H-chromen-3-yl)-ethylidene]-hydrazono}-thiazolidin-4-one]: the IC50 worked out at 27.4 ± 1.9 µM in assay [1], 38.3 ± 4.2 µM in assay [2] and 42.4 ± 3.5 µM in assay [3].

Regarding `CC(=O)c1sc(=NN=C(C)c2c(O)c3ccccc3oc2=O)[nH]c1C` [Compound 4a, 3-{1-[(5-Acetyl-4-methyl-3H-thiazol-2-ylidene)-hydrazono]-ethyl}-4-hydroxy-2H-chromen-2-one], the IC50 in assay [1] stood at 25.6 ± 3.1 µM; in assay [2], 31.4 ± 3.1 µM; in assay [3] it was 48.8 ± 3.1 µM.

`CCN1C(=O)C(C)SC1=NN=C(C)c1c(O)c2ccccc2oc1=O` (centres unmarked) [Compound 8c, 3-Ethyl-5-methyl-2-{[1-(4-hydroxy-2-oxo-2H-chromen-3-yl)-ethylidene]-hydrazono}-thiazolidin-4-one]: the concentration for half-maximal inhibition (IC50) in assay [1] worked out at 7.4 ± 0.9 µM; in assay [2], 44.9 ± 4.3 µM; in assay [3], 80.2 ± 5.9 µM.

Regarding `CC(=NN=c1[nH]c(C)c(N=Nc2ccc(C)cc2)s1)c1c(O)c2ccccc2oc1=O` [Compound 9d, 3-{1-[(4-Methyl-5-(4-tolyl)azo-3H-thiazol-2-ylidene)-hydrazono]-ethyl}-4-hydroxy-2H-chromen-2-one], the values for the IC50 in assay [1], in assay [2] and in assay [3] were 26.3 ± 2.5 µM, 45.6 ± 4.2 µM and 57.2 ± 4.6 µM, respectively.

Regarding `CNC(=S)NN=C(C)c1c(O)c2ccccc2oc1=O` [Compound 2b, 4-Methyl-1-(1-(4-hydroxy-2-oxo-2H-chromen-3-yl)ethylidene)thiosemicarbazide], the 50% inhibitory concentration (IC50) worked out at 13.6 ± 1.5 µM in assay [1]; 2.28 ± 0.14 µM in assay [4]; 1.33 ± 0.074 µM in assay [5]; 7.2 ± 0.6 µM in assay [2]; 48.1 ± 3.9 µM in assay [3]; 2.96 ± 0.18 µM in assay [6].

As to `CC(=NN=c1sc(N=Nc2ccc(C)cc2)c(C)n1C)c1c(O)c2ccccc2oc1=O` [Compound 9e, 3-{1-[(3,4-Dimethyl-5-(4-tolyl)azo-3H-thiazol-2-ylidene)-hydrazono]-ethyl}-4-hydroxy-2H-chromen-2-one], the IC50 in assay [1] was 23.3 ± 1.9 µM; in assay [2], 55.2 ± 5.1 µM; in assay [3], 74.4 ± 5.9 µM.

On to `CC(=NN=c1[nH]c(C)c(N=Nc2ccccc2)s1)c1c(O)c2ccccc2oc1=O` [Compound 9a, 3-{1-[(4-Methyl-5-phenylazo-3H-thiazol-2-ylidene)-hydrazono]-ethyl}-4-hydroxy-2H-chromen-2-one], for which the IC50 in assay [1] came out at 33.4 ± 2.8 µM; in assay [2], 33.9 ± 2.8 µM; in assay [3], 71.2 ± 5.1 µM.
